Measured values: ChEMBL document CHEMBL1135823, “Discovery and SAR of a novel selective and orally bioavailable nonpeptide classical competitive inhibitor class of protein-tyrosine phosphatase 1B” (J Med Chem, 2002)

Key:
[1] = target: Receptor-type tyrosine-protein phosphatase F (Homo sapiens, UniProt P10586); experiment: Inhibitory effect against protein-tyrosine phosphatase Lar, using p-nitrophenyl phosphate as substrate at pH 5.5.
[2] = target: Receptor-type tyrosine-protein phosphatase alpha (Homo sapiens, UniProt P18433); experiment: Inhibitory effect against human protein-tyrosine phosphatase alpha (PTPalpha), using p-nitrophenyl phosphate substrate at pH 5.5.
Method in brief: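 Ki from pNPP hydrolysis assays at pH 5.5 with recombinant PTPα or LAR.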

[3] = target: T1, Tyrosine-protein phosphatase non-receptor type 1 (Homo sapiens, UniProt P18031); experiment: Inhibition of human recombinant Protein-tyrosine phosphatase 1B.
T1 sequence (P18031 whole entry): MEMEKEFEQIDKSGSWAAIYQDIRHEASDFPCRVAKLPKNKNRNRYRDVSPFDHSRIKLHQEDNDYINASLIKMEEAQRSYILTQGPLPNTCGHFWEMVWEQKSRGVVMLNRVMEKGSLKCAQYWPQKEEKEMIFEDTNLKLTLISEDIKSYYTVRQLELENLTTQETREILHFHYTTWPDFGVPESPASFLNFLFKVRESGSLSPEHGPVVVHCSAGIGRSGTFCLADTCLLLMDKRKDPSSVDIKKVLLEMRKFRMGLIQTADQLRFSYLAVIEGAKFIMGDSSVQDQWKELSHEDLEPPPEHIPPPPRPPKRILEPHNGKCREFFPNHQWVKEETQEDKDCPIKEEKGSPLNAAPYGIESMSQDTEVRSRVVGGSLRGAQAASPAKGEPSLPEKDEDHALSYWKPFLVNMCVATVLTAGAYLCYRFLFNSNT
Method in brief: (§1)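 Enzyme is a soluble recombinant human PTP1B (residues 1–321). Ki is measured at pH 5.5 with p-nitrophenyl phosphate (pNPP) as substrate.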

[4] = target: T2, Tyrosine-protein phosphatase non-receptor type 2 (Homo sapiens, UniProt P17706); experiment: Inhibition of T cell protein tyrosine phosphatase (TC-PTP) at pH 7.0; format: single protein
T2 sequence (P17706 whole entry): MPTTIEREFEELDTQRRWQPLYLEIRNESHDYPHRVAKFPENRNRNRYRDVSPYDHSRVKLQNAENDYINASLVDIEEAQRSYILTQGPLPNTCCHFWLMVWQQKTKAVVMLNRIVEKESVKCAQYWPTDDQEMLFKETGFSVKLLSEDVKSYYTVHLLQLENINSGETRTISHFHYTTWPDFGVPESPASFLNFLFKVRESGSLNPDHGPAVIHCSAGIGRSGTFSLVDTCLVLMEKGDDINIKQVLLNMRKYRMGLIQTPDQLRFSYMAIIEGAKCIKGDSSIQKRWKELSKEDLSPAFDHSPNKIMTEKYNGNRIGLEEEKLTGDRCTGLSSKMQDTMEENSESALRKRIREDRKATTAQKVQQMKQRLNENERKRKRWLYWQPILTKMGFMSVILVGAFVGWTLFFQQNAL
Method in brief: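 Ki from a pNPP hydrolysis assay with recombinant TC-PTP, run at pH 7.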

[5] = target: T1, Tyrosine-protein phosphatase non-receptor type 1; experiment: Inhibitory effect against recombinant human protein-tyrosine phosphatase 1B (PTP1B), using p-nitrophenyl phosphate substrate at pH 5.5.
[6] = Pharmacokinetic Parameter clearance was reported for Protein Tyrosine Phosphatase 1B; format: ADME, organism-based; details: in vivo
[7] = Oral bioavailability; format: ADME, organism-based; details: eutheria, in vivo, read-out: f (po)
[8] = Pharmacokinetic Parameter t1/2 was reported for Protein Tyrosine Phosphatase 1B; format: ADME, organism-based; details: in vivo
[9] = target: T1, Tyrosine-protein phosphatase non-receptor type 1; experiment: Inhibitory effect against recombinant human PTP1B (Protein Tyrosine phosphatase 1B) using p-nitrophenyl phosphate substrate at pH 5.5; method in brief: as §1
[10] = target: T1, Tyrosine-protein phosphatase non-receptor type 1; experiment: Inhibitory effect against recombinant human Protein-tyrosine phosphatase 1B (PTP1B) using p-nitrophenyl phosphate substrate at pH 5.5;ND is not determined; method in brief: as §1

Chain of Receptor-type tyrosine-protein phosphatase alpha (P18433 whole entry): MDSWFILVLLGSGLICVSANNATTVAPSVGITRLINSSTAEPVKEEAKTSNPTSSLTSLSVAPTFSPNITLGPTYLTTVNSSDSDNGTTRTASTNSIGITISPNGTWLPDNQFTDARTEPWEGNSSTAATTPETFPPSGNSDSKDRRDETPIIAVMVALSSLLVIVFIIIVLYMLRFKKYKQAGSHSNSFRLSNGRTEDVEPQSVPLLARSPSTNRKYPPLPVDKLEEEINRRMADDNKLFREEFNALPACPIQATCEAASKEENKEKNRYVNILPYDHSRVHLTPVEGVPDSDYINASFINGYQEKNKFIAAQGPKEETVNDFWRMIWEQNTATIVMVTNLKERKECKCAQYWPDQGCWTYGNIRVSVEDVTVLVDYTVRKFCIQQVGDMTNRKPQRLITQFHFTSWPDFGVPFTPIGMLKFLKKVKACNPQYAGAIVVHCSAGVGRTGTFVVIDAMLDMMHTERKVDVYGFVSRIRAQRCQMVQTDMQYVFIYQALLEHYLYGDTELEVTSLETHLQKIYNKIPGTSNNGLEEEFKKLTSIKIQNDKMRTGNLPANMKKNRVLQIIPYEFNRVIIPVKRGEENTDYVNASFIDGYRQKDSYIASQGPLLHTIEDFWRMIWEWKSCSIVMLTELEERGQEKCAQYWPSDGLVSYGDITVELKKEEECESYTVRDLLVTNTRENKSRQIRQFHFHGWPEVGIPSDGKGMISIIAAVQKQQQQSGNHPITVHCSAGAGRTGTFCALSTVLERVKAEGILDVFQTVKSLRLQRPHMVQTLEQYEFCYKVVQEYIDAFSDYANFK
Chain of Receptor-type tyrosine-protein phosphatase F (P10586 whole entry): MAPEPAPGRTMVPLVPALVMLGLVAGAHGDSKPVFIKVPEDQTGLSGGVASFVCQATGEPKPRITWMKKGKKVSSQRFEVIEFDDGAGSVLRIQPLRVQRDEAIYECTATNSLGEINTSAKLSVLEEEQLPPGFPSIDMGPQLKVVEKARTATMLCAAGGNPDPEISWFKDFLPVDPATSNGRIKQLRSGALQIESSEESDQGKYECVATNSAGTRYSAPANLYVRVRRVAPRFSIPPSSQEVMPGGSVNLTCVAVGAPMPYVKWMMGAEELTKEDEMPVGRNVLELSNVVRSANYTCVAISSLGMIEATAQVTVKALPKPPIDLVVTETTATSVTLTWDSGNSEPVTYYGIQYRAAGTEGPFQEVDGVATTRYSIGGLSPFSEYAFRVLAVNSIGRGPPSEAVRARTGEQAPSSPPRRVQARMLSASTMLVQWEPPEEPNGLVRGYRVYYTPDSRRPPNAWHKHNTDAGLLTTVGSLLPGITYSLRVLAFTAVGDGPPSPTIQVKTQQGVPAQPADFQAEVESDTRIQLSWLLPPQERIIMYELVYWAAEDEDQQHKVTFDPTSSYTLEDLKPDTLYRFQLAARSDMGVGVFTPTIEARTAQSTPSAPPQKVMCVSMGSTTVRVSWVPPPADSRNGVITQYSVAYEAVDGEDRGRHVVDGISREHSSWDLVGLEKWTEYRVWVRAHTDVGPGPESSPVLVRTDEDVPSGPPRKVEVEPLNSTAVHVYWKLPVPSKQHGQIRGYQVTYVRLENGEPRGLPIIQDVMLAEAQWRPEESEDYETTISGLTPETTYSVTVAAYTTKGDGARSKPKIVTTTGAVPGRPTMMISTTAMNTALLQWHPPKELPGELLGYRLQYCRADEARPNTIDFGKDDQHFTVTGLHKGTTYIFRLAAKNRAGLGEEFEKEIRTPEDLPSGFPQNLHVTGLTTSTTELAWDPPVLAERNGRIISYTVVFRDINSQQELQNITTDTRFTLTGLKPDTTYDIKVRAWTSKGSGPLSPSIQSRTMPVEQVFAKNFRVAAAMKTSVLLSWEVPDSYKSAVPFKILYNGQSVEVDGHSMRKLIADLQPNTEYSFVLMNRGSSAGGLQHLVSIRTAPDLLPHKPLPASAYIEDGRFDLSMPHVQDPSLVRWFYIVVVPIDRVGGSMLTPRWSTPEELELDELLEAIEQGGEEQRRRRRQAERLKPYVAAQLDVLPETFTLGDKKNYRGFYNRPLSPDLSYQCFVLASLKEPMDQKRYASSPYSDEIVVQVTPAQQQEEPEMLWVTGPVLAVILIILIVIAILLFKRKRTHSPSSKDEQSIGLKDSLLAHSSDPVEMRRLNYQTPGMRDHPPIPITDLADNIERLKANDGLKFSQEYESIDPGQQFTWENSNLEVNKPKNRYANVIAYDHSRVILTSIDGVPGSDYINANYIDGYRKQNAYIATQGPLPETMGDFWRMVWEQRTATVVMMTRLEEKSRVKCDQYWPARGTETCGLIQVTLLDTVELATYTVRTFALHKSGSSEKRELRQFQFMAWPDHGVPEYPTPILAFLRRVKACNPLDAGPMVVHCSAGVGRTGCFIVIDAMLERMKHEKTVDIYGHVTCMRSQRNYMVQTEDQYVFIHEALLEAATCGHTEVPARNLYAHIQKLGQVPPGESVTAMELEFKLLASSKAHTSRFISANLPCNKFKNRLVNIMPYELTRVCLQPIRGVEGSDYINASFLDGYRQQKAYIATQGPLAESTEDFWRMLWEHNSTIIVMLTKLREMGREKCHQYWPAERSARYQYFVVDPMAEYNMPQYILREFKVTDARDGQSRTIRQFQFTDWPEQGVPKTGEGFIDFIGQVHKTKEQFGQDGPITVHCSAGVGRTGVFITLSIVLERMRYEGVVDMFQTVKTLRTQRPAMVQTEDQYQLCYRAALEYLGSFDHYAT

| Ki [1] [µM] | Ki [2] [µM] | Ki [3] [µM] | Ki [5] [µM] | other results | Compound |
| --- | --- | --- | --- | --- | --- |
| 410 | 290 |  |  |  | O=C(O)C(=O)Nc1sc2c(c1C(=O)O)CCCC2 |
|  |  | 5.9 |  |  | O=C(O)C(=O)Nc1sc2c(c1C(=O)O)CCN(CCC(c1ccccc1)c1ccccc1)C2 |
|  |  | 11 |  | Ki [4]: 11 µM | O=C(O)C(=O)Nc1sc2c(c1C(=O)O)CCN(CCc1cccc3ccccc13)C2 |
| 2000 | > 2000 |  | 37 |  | O=C(O)C(=O)Nc1ccsc1C(=O)O |
| 550 | 800 |  | 18 |  | O=C(O)C(=O)Nc1ccc2cc[nH]c2c1C(=O)O |
|  | 210 |  | 4.5 |  | O=C(O)C(=O)Nc1cc(-c2ccc(O)cc2)sc1C(=O)O |
| 2000 | > 2000 |  | 2000 |  | Cc1csc(C(=O)O)c1NC(=O)C(=O)O |
|  |  | 12 |  | Ki [4]: 19 µM | O=C(O)C(=O)Nc1sc2c(c1C(=O)O)CCN(CCc1ccccn1)C2 |
|  |  | 16 |  | Ki [4]: 17 µM | O=C(O)C(=O)Nc1sc2c(c1C(=O)O)CCN(CCc1ccccc1OCc1ccccc1)C2 |
|  |  | 15 |  | Ki [4]: 10 µM | O=C(O)C(=O)Nc1sc2c(c1C(=O)O)CCN(CCc1ccc(OCc3ccccc3)cc1)C2 |
| > 2000 | > 2000 |  | 1700 |  | Cc1cccc(NC(=O)C(=O)O)c1C(=O)O |
|  | 170 |  |  | clearance [6]: 17 mL/min/kg; bioavailability [7]: 85%; half-life [8]: 1.3 h | O=C(O)C(=O)Nc1sc2c(c1C(=O)O)CCOC2 |
|  | 65 |  | 16 |  | O=C(O)C(=O)Nc1cc(-c2ccc(OCc3ccccc3)cc2)sc1C(=O)O |
| > 2000 | 870 |  |  |  | O=C(O)C(=O)Nc1ccccc1C(=O)O |
| > 2000 | 1000 |  | 160 |  | O=C(O)C(=O)Nc1cnccc1C(=O)O |
|  | 980 |  | 25 |  | COc1ccc(-c2cc(NC(=O)C(=O)O)c(C(=O)O)s2)cc1OC |
|  |  | 7.3 |  | Ki [4]: 12 µM | O=C(O)C(=O)Nc1sc2c(c1C(=O)O)CCN(CCCc1ccccc1)C2 |
| 90 | 250 |  | 13 |  | O=C(O)C(=O)Nc1cc(-c2ccccc2)sc1C(=O)O |
|  |  | 8.7 |  | Ki [4]: 13 µM | O=C(O)C(=O)Nc1sc2c(c1C(=O)O)CCN(CCc1ccncc1)C2 |
| 160 | 100 |  | 10 |  | O=C(O)C(=O)Nc1cc(-c2ccc(Cl)cc2)sc1C(=O)O |
|  |  | 8 |  | Ki [4]: 12 µM | O=C(O)C(=O)Nc1sc2c(c1C(=O)O)CCN(CCc1ccc(-c3ccccc3)cc1)C2 |
|  | 215 |  | 2 |  | O=C(O)C(=O)Nc1sc2c(c1C(=O)O)CCC(O)C2 (centres undefined) |
|  |  | 11 | 1 | Ki [4]: 22 µM | CN1CCc2c(sc(NC(=O)C(=O)O)c2C(=O)O)C1 |
| 900 | 340 |  | 12 |  | O=C(O)C(=O)Nc1sc2c(c1C(=O)O)CCC2 |
|  | 93 |  | 26 |  | O=C(O)C(=O)Nc1cc(-c2ccc(Oc3ccccc3)cc2)sc1C(=O)O |
| 400 | 320 |  | 12 |  | O=C(O)C(=O)Nc1sc2c(c1C(=O)O)CCCCC2 |
|  |  | 29 | 1.8 |  | O=C(O)C(=O)Nc1sc2c(c1C(=O)O)CCN(Cc1ccc3ccccc3n1)C2 |

| Ki [1] [µM] | Ki [2] [µM] | Ki [3] [µM] | Ki [5] [µM] | other results | Compound |
| --- | --- | --- | --- | --- | --- |
|  | 363 |  | 5.1 |  | O=C(O)C(=O)Nc1sc2c(c1C(=O)O)CC[S+]([O-])C2 (centres undefined) |
| 700 | 280 |  | 14 |  | O=C(O)C(=O)Nc1ccc(-c2ccccc2)cc1C(=O)O |
| 450 | 180 |  | 8 |  | O=C(O)C(=O)Nc1cc2[nH]ccc2cc1C(=O)O |
|  | 530 |  | 12 |  | COc1cccc(-c2cc(NC(=O)C(=O)O)c(C(=O)O)s2)c1 |
|  | 150 |  | 9 |  | COc1ccc(-c2cc(NC(=O)C(=O)O)c(C(=O)O)s2)cc1 |
| 113 | 250 |  | 6.1 |  | Nc1cccc(-c2cc(NC(=O)C(=O)O)c(C(=O)O)s2)c1 |
| 110 | 210 |  | 8 |  | O=C(O)C(=O)Nc1cc(-c2ccc(F)cc2)sc1C(=O)O |
| > 2000 | > 2000 |  |  | Ki [9]: 1100 µM | Cc1cccc(C(=O)O)c1NC(=O)C(=O)O |
|  |  | 12 | 0.9 |  | O=C(O)C(=O)Nc1sc2c(c1C(=O)O)CCN(Cc1cccnc1)C2 |
|  |  | 23 | 1 | Ki [4]: 48 µM | O=C(O)C(=O)Nc1sc2c(c1C(=O)O)CCN(Cc1ccccn1)C2 |
|  |  | 8.3 | 0.7 |  | COc1cccc(CN2CCc3c(sc(NC(=O)C(=O)O)c3C(=O)O)C2)c1 |
| 420 | 89 |  |  | Ki [9]: 14 µM | O=C(O)C(=O)Nc1ccc(I)cc1C(=O)O |
|  |  | 14 | 1 | Ki [4]: 24 µM | O=C(O)C(=O)Nc1sc2c(c1C(=O)O)CCN(Cc1ccccc1)C2 |
| > 2000 |  |  | 108 |  | O=C(O)C(=O)Nc1sccc1C(=O)O |
|  | 52 |  | 1.3 |  | O=C1CCc2c(sc(NC(=O)C(=O)O)c2C(=O)O)C1 |
| 90 | 200 |  | 11 |  | O=C(O)C(=O)Nc1cc(-c2ccsc2)sc1C(=O)O |
|  | 100 |  | 8.3 |  | O=C(O)C(=O)Nc1sc2c(c1C(=O)O)CCSC2 |
|  | 1790 |  | 8 |  | COc1cc(OC)cc(-c2cc(NC(=O)C(=O)O)c(C(=O)O)s2)c1 |
|  |  | 9 |  | Ki [4]: 12 µM | O=C(O)C(=O)Nc1sc2c(c1C(=O)O)CCN(CCc1ccsc1)C2 |
|  | 322 |  | 6.1 |  | O=C(O)C(=O)Nc1sc2c(c1C(=O)O)CCS(=O)(=O)C2 |
| 165 | 700 |  | 4.7 |  | O=C(O)C(=O)Nc1cc(-c2cccc([N+](=O)[O-])c2)sc1C(=O)O |
| 50 | 200 |  | 2.5 |  | O=C(O)COc1ccc(-c2cc(NC(=O)C(=O)O)c(C(=O)O)s2)cc1 |
| 50 | 100 |  | 13 |  | CC(C)Cc1ccc(-c2cc(NC(=O)C(=O)O)c(C(=O)O)s2)cc1 |
|  |  |  |  | Ki [10]: 75 µM | O=C(O)C(=O)Nc1cscc1C(=O)O |
| > 2000 | > 2000 |  | 1100 |  | CN(C(=O)C(=O)O)c1ccccc1C(=O)O |
|  |  | 12 | 1.1 |  | O=C(O)C(=O)Nc1sc2c(c1C(=O)O)CCN(Cc1ccncc1)C2 |
